# Source: ChEMBL document CHEMBL1126125, “Synthesis and antibacterial activity of 1-(substituted pyrrolyl)-7-(substituted amino)-6-fluoro-1,4-dihydro-4-oxo-3- quinolinecarboxylic acids” (1992)
# What was measured:
# Escherichia coli = test: In vitro antibacterial activity against Escherichia coli ATCC 25922.; format: functional
# How it was run: (§1)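 Agar dilution MIC. Organisms grown overnight in brain-heart infusion broth at 37 °C. Compound stock of 5 mg/mL serially diluted two-fold in BHI agar, giving final test concentrations of 200 to […] μg/mL. Plates incubated 24 h at 37 °C. MIC read as the lowest concentration that inhibited visible growth.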
# Staphylococcus aureus = test: In vitro antibacterial activity against Staphylococcus aureus ATCC 6538p.; format: functional; how it was run: as §1
MIC (Escherichia coli) [µg/mL],MIC (Staphylococcus aureus) [µg/mL],SMILES
> 100,> 100,O=C(O)c1cn(-c2ccc([N+](=O)[O-])cc2)c2cc(N3CCCC3)c(F)cc2c1=O
100,50,Cn1cc([N+](=O)[O-])cc1-n1cc(C(=O)O)c(=O)c2cc(F)c(Cl)cc21
100,100,CC1CN(c2cc3c(cc2F)c(=O)c(C(=O)O)cn3-c2cn(C)cc2[N+](=O)[O-])CCN1 (stereo not drawn)
100,100,Cn1cc(-n2cc(C(=O)O)c(=O)c3cc(F)c(Cl)cc32)c([N+](=O)[O-])c1
> 100,> 100,CC1CCCN(c2cc3c(cc2F)c(=O)c(C(=O)O)cn3-c2ccc([N+](=O)[O-])cc2)C1 (stereo not drawn)
> 100,25,CC1CCCN(c2cc3c(cc2F)c(=O)c(C(=O)O)cn3-c2cn(C)cc2[N+](=O)[O-])C1 (stereo not drawn)

# More lines, now with the values behind:
SMILES,MIC (Escherichia coli) [µg/mL],MIC (Staphylococcus aureus) [µg/mL]
O=C(O)c1cn(-c2ccc([N+](=O)[O-])cc2)c2cc(Cl)c(F)cc2c1=O,12.5,6.25
CN1CCN(c2cc3c(cc2F)c(=O)c(C(=O)O)cn3-c2cc([N+](=O)[O-])cn2C)CC1,3.12,6.25
Cn1cc(N)c(-n2cc(C(=O)O)c(=O)c3cc(F)c(N4CCNCC4)cc32)c1,50,100
Cn1cc([N+](=O)[O-])cc1-n1cc(C(=O)O)c(=O)c2cc(F)c(N3CCCC3)cc21,12.5,0.78
Cn1cc(-n2cc(C(=O)O)c(=O)c3cc(F)c(N4CCCNCC4)cc32)c([N+](=O)[O-])c1,100,100
CN1CCN(c2cc3c(cc2F)c(=O)c(C(=O)O)cn3-c2ccc([N+](=O)[O-])cc2)CC1,12.5,25
Cn1cc(-n2cc(C(=O)O)c(=O)c3cc(F)c(N4CCCCC4)cc32)c([N+](=O)[O-])c1,100,50
CC1CCCN(c2cc3c(cc2F)c(=O)c(C(=O)O)cn3-c2cc([N+](=O)[O-])cn2C)C1 (stereo not drawn),100,3.12
CN1CCN(c2cc3c(cc2F)c(=O)c(C(=O)O)cn3-c2cn(C)cc2[N+](=O)[O-])CC1,100,100
Cn1cc(-n2cc(C(=O)O)c(=O)c3cc(F)c(N4CCCC4)cc32)c([N+](=O)[O-])c1,> 100,> 100
Cn1cc(-n2cc(C(=O)O)c(=O)c3cc(F)c(N4CCNCC4)cc32)c([N+](=O)[O-])c1,100,100
CC1CCN(c2cc3c(cc2F)c(=O)c(C(=O)O)cn3-c2cn(C)cc2[N+](=O)[O-])CC1,> 100,12.5
CN1CCN(c2cc3c(cc2F)c(=O)c(C(=O)O)cn3-c2ccc(F)cc2)CC1 [DIFLOXACIN],0.39,0.195
